# Test results taken from PubChem BioAssay.
# Activity calls are given as the source filed them.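 Rule for the calls, unless noted: active = visual image review flags a hit and inhibition of aggregation exceeds 20%; inconclusive = visual hit but inhibition at or below 20%; inactive = no hit on visual image review.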
# Key:
# [1] = inhibitors of TNFa-induced NFkB p65 translocation, primary screen, imaging, HUVEC, MLSMR starter and 10KST1 sets (AID 438;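 active = inhibition above 20% together with a positive visual image hit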;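 note: compound added about 3h40 before a 20 min TNFalpha stimulation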;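 for inhibition: signal is the nuclear over cytoplasmic p65 intensity ratio per well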); settings: HUVEC TNFa-induced p65 nuclear translocation; cell count: measured here: nuclei count (cytotoxicity indicator), at 2.08 µM; inhibition: at 2 µM, stronger effect = higher value, 0% TNFa-plus-vehicle, 100% no-TNFa wells
# [2] = inhibitors of mutant huntingtin aggregation, primary screen, imaging, exon1htt(103Q)mCFP cells, high-content imaging (AID 483); settings: exon1htt(103Q)mCFP cell line, aggregate imaging, at 2 µM; inhibition of aggregation: stronger effect = higher value; nuclei count: measured here: cell count, toxicity;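 note: compound exposure lasted 3 days before fixation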;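 for nuclei count: percent of the per-plate median nuclei count of sample wells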
# [3] = inhibitors of E-selectin induction by TNFa, primary screen, imaging, HUVEC, immunofluorescence, MLSMR starter and 10KST1 sets (AID 487;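 active = visually confirmed hit in the image check and inhibition above 20%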;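 for inhibition: signal is fraction of cell area covered by stained E-selectin grains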;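 for nuclei count: 100% = median nuclei count of all wells on the same plate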); settings: HUVEC TNFalpha-induced E-selectin immunofluorescence imaging, at 2 µM; inhibition: stronger effect = higher value; nuclei count: measured here: cell number, toxicity
# [4] = target: Voltage-gated potassium channel subunit beta-2 (Rattus norvegicus) (UniProt P62483); assay: KvBeta enzyme negative modulators, primary screen, biochemical, NADPH fluorescence (AID 622;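 active = fluorescence slope higher than the sample average by over 3 SD, cut at about -0.22 in these data, passing the limit was not always enough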;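 note: slope of raw intensity against log time taken from 70 to 1610 s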); settings: recombinant KvBeta, 4-cyanobenzaldehyde reduction, at 10 µM, stronger effect = higher value
# [5] = target: Voltage-gated potassium channel subunit beta-2 (Rattus norvegicus) (UniProt P62483); assay: KvBeta positive modulators, primary screen, biochemical, NADPH fluorescence (AID 623;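 active = NADPH fluorescence slope more negative than the mean of all samples by about 3 SD, 99.7% confidence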;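 note: fluorescence intensity change per second fitted from 20 to 320 s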); settings: Recombinant KvBeta, NADPH fluorescence decrease slope, 10 min; at 10 µM; stronger effect = lower value
# [6] = target: Muscarinic acetylcholine receptor M4 (Homo sapiens) (UniProt P08173); assay: compounds altering M4/GIRK thallium flux, either direction, primary screen, M4 allosteric agonist project, cell-based, HEK293 M4/GIRK, BTC-AM (AID 625;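 active = fluorescence slope after compound addition differing from the mean of all tested samples at 99.7% confidence, mostly higher but some lower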;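 note: thallium influx through GIRK channels coupled to M4 in HEK293 cells with BTC-AM dye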); settings: at 10 µM, actives lie on both sides
# Procedure, shortened: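 Material – HEK293 cells with M4 receptor and GIRK channels · Buffer or medium – pH 7.3 thallium assay buffer · Doses – one dose, 10 µM final · Timing – cells overnight at 37 °C, BTC-AM loading 1 h, reads 2 min total · Measured by – kinetic fluorescence with BTC-AM dye · Controls – carbachol and DMSO controls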
# [7] = inhibitors of Sendai virus-induced IRF3 signaling, primary screen, TLR/RLR signaling modifier project, cell-based, Sendai virus stimulus, luciferase, 10K MLSCN set (AID 602276;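 active = inhibition at or above 50% at 10 µM; inactive = inhibition below 50%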;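 note: firefly luciferase from ISG56 promoter only with Renilla not read in this screen; 0% = Sendai virus plus DMSO and 100% = medium plus DMSO without virus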); settings: HEK293 RL24 IRF3 luciferase reporter, at 10 µM, stronger effect = higher value
# [8] = inhibitors of poly I:C-induced TLR3 signaling, primary screen, cell-based, poly I:C stimulus, luciferase, 10K MLSCN set (AID 602277;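 active = inhibition of the reporter signal at or above 50%; inactive = inhibition below 50%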); settings: HEK293-TLR3 RL24 IRF3 luciferase reporter, at 10 µM, stronger effect = higher value
# Chain of Muscarinic acetylcholine receptor M4 (Homo sapiens) (P08173 whole entry, looked up): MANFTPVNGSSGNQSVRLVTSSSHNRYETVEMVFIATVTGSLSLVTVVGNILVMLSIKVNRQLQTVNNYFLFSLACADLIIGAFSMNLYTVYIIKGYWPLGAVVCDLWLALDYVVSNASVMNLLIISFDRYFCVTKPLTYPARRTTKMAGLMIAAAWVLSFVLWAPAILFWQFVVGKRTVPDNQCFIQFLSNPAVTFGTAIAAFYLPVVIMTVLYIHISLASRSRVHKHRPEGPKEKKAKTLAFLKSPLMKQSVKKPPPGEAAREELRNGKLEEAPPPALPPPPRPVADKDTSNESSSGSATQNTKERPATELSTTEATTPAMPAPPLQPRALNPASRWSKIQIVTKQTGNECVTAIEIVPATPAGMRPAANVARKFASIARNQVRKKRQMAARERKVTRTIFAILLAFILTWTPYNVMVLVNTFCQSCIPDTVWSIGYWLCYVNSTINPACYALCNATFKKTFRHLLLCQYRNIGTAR
# Chain of Voltage-gated potassium channel subunit beta-2 (Rattus norvegicus) (P62483 whole entry, looked up): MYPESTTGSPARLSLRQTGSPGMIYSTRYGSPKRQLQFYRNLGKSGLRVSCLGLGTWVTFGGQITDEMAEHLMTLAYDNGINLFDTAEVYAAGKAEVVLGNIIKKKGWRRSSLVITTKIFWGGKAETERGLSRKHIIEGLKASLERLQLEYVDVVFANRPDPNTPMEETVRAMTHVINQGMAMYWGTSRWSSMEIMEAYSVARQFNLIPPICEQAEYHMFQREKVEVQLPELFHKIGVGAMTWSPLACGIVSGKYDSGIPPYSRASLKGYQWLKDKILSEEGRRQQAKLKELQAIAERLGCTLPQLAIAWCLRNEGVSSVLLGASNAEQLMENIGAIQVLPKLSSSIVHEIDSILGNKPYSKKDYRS
Compound,cell count [1],inhibition [1],inhibition of aggregation [2],nuclei count [2],inhibition [3],nuclei count [3],fluorescence slope [4],NADPH fluorescence slope [5],fluorescence slope [6],inhibition [7],inhibition [8]
Cc1nc2ccccc2c(=O)n1NC(=O)c1c(O)c2c(n(CC(C)C)c1=O)CCCC2,439,4% (inactive),9.9% (inactive),76.7%,21.1% (inactive),101%,-0.558 (inactive),-5e-05 (inactive),0.00523 (inactive),18.5% (inactive),13.4% (inactive)
O=C(Cn1ccc2ccccc2c1=O)NCCC(=O)NC1CCN(Cc2ccccc2)CC1,661,-8.5% (inactive),2.9% (inactive),83.9%,-130% (inactive),129%,-0.486 (inactive),-0.000203 (inactive),0.00456 (inactive),-8.1% (inactive),0.132% (inactive)
CCCCC(c1nnnn1C1CCCC1)N1CCN(C2CCCCC2)CC1 (centres undefined),625,-40.8% (inactive),-12% (inactive),100%,-57.4% (inactive),111%,-0.314 (inactive),-3.5e-05 (inactive),0.00481 (inactive),10% (inactive),39.4% (inactive)
O=S(=O)(NCCc1csc(-c2ccccc2)n1)c1ccc2c(c1)OCCO2,363,-13.3% (inactive),2.9% (inactive),108%,29.5% (inactive),76.2%,-0.622 (inactive),1e-06 (inactive),0.00312 (inactive),14.6% (inactive),9.91% (inactive)
Cc1ccc(-c2nnc(-c3ccc(Br)cc3)o2)o1,454,0.5% (inactive),-10.6% (inactive),116%,-31.4% (inactive),102%,-0.389 (inactive),-3e-05 (inactive),0.00923 (inactive),-38.9% (inactive),-108% (inactive)
CCC(NS(=O)(=O)c1ccc(C)cc1)C(=O)N1CCC2(O)CCCCC2C1 (centres undefined),379,-3.1% (inactive),-10.7% (inactive),106%,-121% (inactive),215%,-0.429 (inactive),0.000113 (inactive),0.00572 (inactive),0.0772% (inactive),14.3% (inactive)
CC1CN(CC(O)COc2ccc(C(C)C)cc2)CC(C)O1 (centres undefined),812,-4.8% (inactive),7.5% (inactive),120%,-54.5% (inactive),140%,-0.534 (inactive),-0.000138 (inactive),0.0054 (inactive),-56.4% (inactive),98.7% (active)
O=C(Cc1ccsc1-c1ccccc1)NO,483,-1.2% (inactive),11.3% (inactive),76%,44.1% (inactive),57.7%,-0.46 (inactive),-3.2e-05 (inactive),0.00508 (inactive),17.8% (inactive),11.3% (inactive)
COc1cccc(CNC(=O)C2CCN(S(=O)(=O)c3ccc(F)cc3)CC2)c1,603,9.6% (inactive),5.3% (inactive),103%,-47.8% (inactive),123%,-0.553 (inactive),-5.5e-05 (inactive),0.00553 (inactive),19.5% (inactive),20.1% (inactive)
CCCCCCNS(=O)(=O)c1ccc(Cl)s1,579,9.2% (inactive),-1.2% (inactive),102%,-52.4% (inactive),89.1%,-0.492 (inactive),0.000132 (inactive),0.00433 (inactive),19.6% (inactive),22.4% (inactive)
Cn1c(CCCNC(=O)c2ccccc2)nc2ccccc21,761,-25.8% (inactive),-0.3% (inactive),104%,-49.3% (inactive),131%,-0.275 (inactive),-5.3e-05 (inactive),0.00743 (inactive),13.2% (inactive),1.35% (inactive)
O=C1COc2ccc(C(=O)NCc3ccco3)cc2N1,668,-0.8% (inactive),-4.2% (inactive),79.6%,85.2% (active),82.3%,-0.575 (inactive),-3.7e-05 (inactive),0.00601 (inactive),-3.82% (inactive),9.4% (inactive)
COc1cc(OC)cc(-c2nnc(Nc3nc4c(F)cccc4s3)o2)c1,345,-3.8% (inactive),12% (inactive),84.3%,28.3% (inactive),92.1%,-0.336 (inactive),7e-05 (inactive),0.0196 (active),17.6% (inactive),12.9% (inactive)
O=C(NCCN1CCN(c2ccccc2)CC1)c1ccc(NC(=O)C2CCCO2)cc1 (centres undefined),562,-21.6% (inactive),-9% (inactive),99.2%,-135% (inactive),114%,-0.468 (inactive),5.8e-06 (inactive),0.00539 (inactive),3.22% (inactive),6.35% (inactive)
